Legend:
[1] = species: Rattus norvegicus; test: Ability to protect cerebellar granule cells (CGC) from iodoacetate (IAA)-induced toxicity; format: functional, cell-based
[2] = species: Rattus norvegicus; test: Compound was tested for 50% Inhibition of lipid peroxidation in rat brain homogenate; format: functional
[3] = species: Rattus norvegicus; test: Relative efficacy gives an indication of the percent of viable cells (Rat cerebellar granule cells) at the maximal efficacious concentration of 6 uM; format: functional
[4] = species: Rattus norvegicus; test: Relative efficacy gives an indication of the percent of viable cells (Rat cerebellar granule cells) at the maximal efficacious concentration of 0.3 uM; format: functional
[5] = species: Rattus norvegicus; test: Relative efficacy gives an indication of the percent of viable cells (Rat cerebellar granule cells) at the maximal efficacious concentration of 26.8 uM; format: functional
[6] = species: Rattus norvegicus; test: Relative efficacy gives an indication of the percent of viable cells (Rat cerebellar granule cells) at the maximal efficacious concentration of 77.8 uM; format: functional
[7] = species: Rattus norvegicus; test: Relative efficacy gives an indication of the percent of viable cells (Rat cerebellar granule cells) at the maximal efficacious concentration of 5.0 uM; format: functional
[8] = species: Rattus norvegicus; test: Relative efficacy gives an indication of the percent of viable cells (Rat cerebellar granule cells) at the maximal efficacious concentration of 0.4 uM; format: functional
[9] = species: Rattus norvegicus; test: Relative efficacy gives an indication of the percent of viable cells (Rat cerebellar granule cells) at the maximal efficacious concentration of 0.6 uM; format: functional
[10] = species: Rattus norvegicus; test: Relative efficacy gives an indication of the percent of viable cells (Rat cerebellar granule cells) at the maximal efficacious concentration of 46.7 uM; format: functional
How it was run: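 Rat cerebellar granule cells exposed to 30 µM iodoacetate for 30 min in physiological salt solution, which was then replaced with maintenance medium containing test compound. Viability was read 24 h later. Relative efficacy is the percent of viable cells at the maximal efficacious concentration.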

[11] = species: Rattus norvegicus; test: Relative efficacy gives an indication of the percent of viable cells (Rat cerebellar granule cells) at the maximal efficacious concentration of 33.3 uM; format: functional

Row | Structure (SMILES) | IC50 [2] [µM] | EC50 [1] [µM] | also measured
1 | Cc1cc(C(C)(C)C)c(O)c(C(C)(C)C)c1 [BUTYLATED HYDROXYTOLUENE] | 5.9 | 6 | Relative efficacy [3]: 0.9
2 | COc1cc(CCCn2ccc(=O)c(O)c2C)cc(OC)c1O | 2 | 26.8 | Relative efficacy [5]: 0.8
3 | Cc1c(C)c2c(c(C)c1O)CCC(C)(C(=O)O)O2 (stereo not given) [TROLOX] | 28.7 | 77.8 | Relative efficacy [6]: 0.9
4 | CCNCc1cc(C(C)(C)C)c(O)c(C(C)(C)C)c1 | 14.8 | 5 | Relative efficacy [7]: 0.9
5 | Cc1c(O)c(=O)ccn1CCCCc1cc(C(C)(C)C)c(O)c(C(C)(C)C)c1 | 2.9 | 0.6 | Relative efficacy [9]: 0.7
6 | Cc1c(O)c(=O)ccn1C [DEFERIPRONE] | 3.9 | 46.7 | Relative efficacy [10]: 1
7 | COc1cc(CCn2ccc(=O)c(O)c2C)cc(OC)c1O | 3.3 | 33.3 | Relative efficacy [11]: 0.9

Now from value to molecule, other results behind:

Row | IC50 [2] [µM] | Structure (SMILES) | EC50 [1] [µM] | also measured
8 | 0.3 | Cc1c(O)c(=O)ccn1CCc1cc(C(C)(C)C)c(O)c(C(C)(C)C)c1 | 0.3 | Relative efficacy [4]: 0.9
9 | 0.4 | Cc1c(O)c(=O)ccn1CCSc1cc(C(C)(C)C)c(O)c(C(C)(C)C)c1 | 0.4 | Relative efficacy [8]: 0.6
10 | 1 | Cc1c(O)c(=O)ccn1CCCc1cc(C(C)(C)C)c(O)c(C(C)(C)C)c1 | 0.3 | Relative efficacy [4]: 0.8
